Three compounds from ChEMBL document CHEMBL2321736 (ACS Med Chem Lett, 2013) can be followed below.

Data set [1] is described as follows: Thermodynamic solubility of the compound at pH 7.4. Format: physicochemical. The note with it: buffer, read-out: Therm_solubility. In short, it runs like this: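 Thermodynamic solubility measured at pH 7.4.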
The nature of data set [2]: Volume of distribution in Sprague-Dawley rat at 0.5 mg/kg, iv. Format: ADME, organism-based. The arrangement: dose 0.5 mg/kg, route intravenous. Conditions: in vivo. In short, it runs like this: (§1)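 Male Sprague−Dawley rats given 0.5 mg/kg iv in 60% NMP solution, n = 3. Brain/plasma value is the unbound brain to unbound plasma AUC ratio after this iv dose.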
A short description of data set [3]: Plasma clearance in Sprague-Dawley rat at 0.5 mg/kg, iv. Set-up: dose 0.5 mg/kg, route intravenous. Format: ADME, organism-based. In short, it runs like this:
as §1

Data set [4] can be described thus: Ratio of unbound drug level in brain to plasma in Sprague-Dawley rat at 0.5 mg/kg, iv. Format: ADME, organism-based. The arrangement: dose 0.5 mg/kg, route intravenous. The note with it: read-out: K(p,uu,brain). In short, it runs like this:
as §1

Data set [5] in a line: Oral bioavailability in beagle dog at 1 mg/kg. Format: ADME, organism-based, Canis lupus familiaris. Conditions: in vivo. In short, it runs like this: (§2)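 Male Beagle dogs, n = 3. iv dose 0.5 mg/kg in 30% NMP solution; oral dose 1 mg/kg as aqueous suspension of 1% RC591 + 0.2% tween80.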
Data set [6] in a line: Plasma clearance in beagle dog at 0.5 mg/kg, iv and 1 mg/kg, po. Format: ADME, organism-based, Canis lupus familiaris. In short, it runs like this:
as §2

Each structure is given as a SMILES string. In brackets after ≈: the same amount, converted by molar mass.

Regarding `CNc1nc(Nc2cc(F)c(C(=O)N3CCOCC3)cc2OC)ncc1C(F)(F)F`, the solubility thermodynamic in data set [1] is less than 0.9 µg/mL.
For `CNc1nc(Nc2cnn(CC(C)(C)O)c2C)ncc1C(F)(F)F`, the Vd (in general, the apparent volume that relates the amount in the body to the concentration in plasma or blood) in data set [2] is 0.88 L/kg. In addition, the clearance in data set [3] was 35 mL/min/kg. Besides, in data set [4], the Kp uu worked out at 0.26.
For `CNc1nc(Nc2cnn(CC(C)(C)O)c2Cl)ncc1C(F)(F)F`, the Vd in data set [2] was found to be 2.5 L/kg. Also, in data set [5], the bioavailability – broadly, the share of a dose that reaches the circulation, judged against a reference dose that is usually intravenous – was determined as 31%. For the same compound, the values for the clearance in data set [6] and in data set [3] were 22 mL/min/kg and 21 mL/min/kg, respectively. For the same compound, the solubility thermodynamic in data set [1] came out at 20 µg/mL (≈ 54.8 µM). The Kp uu in data set [4] stood at 0.37.
